Results: ChEMBL document CHEMBL1255475, “Mutant prevention concentrations of four carbapenems against gram-negative rods” (2010)
Converted amounts (≈) assume the structure as drawn.

Legend:
Assay type in all cases: functional
Escherichia coli [1] = assay: Antibacterial activity against beta-lactamase-negative Escherichia coli E345 incubated up to 7 days by agar dilution method; conditions: E345, 168 h
Klebsiella pneumoniae [2] = assay: Antibacterial activity against beta-lactamase-positive ESBL-negative Klebsiella pneumoniae E479 incubated up to 7 days by agar dilution method; conditions: E479, 168 h
Procedure, shortened: (§1)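 MPC determination: overnight cultures on blood trypticase soy agar at 35°C in air were resuspended in 0.9% saline, and CFU were counted on drug-free Mueller-Hinton agar. […] Growth was retested by agar dilution to confirm mutants. MPC was the lowest concentration preventing resistant-mutant growth.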

Klebsiella pneumoniae [3] = assay: Antibacterial activity against beta-lactamase-positive ESBL-negative Klebsiella pneumoniae E477 incubated up to 7 days by agar dilution method; conditions: E477, 168 h
Klebsiella pneumoniae [4] = assay: Antibacterial activity against beta-lactamase-positive ESBL-negative Klebsiella pneumoniae E481 incubated up to 7 days by agar dilution method; conditions: E481, 168 h
Klebsiella pneumoniae [5] = assay: Antibacterial activity against beta-lactamase-positive ESBL-positive Klebsiella pneumoniae E453 incubated up to 7 days by agar dilution method; conditions: E453, 168 h
Procedure, shortened: (§2)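 MIC by CLSI agar dilution, with quality-control strains in each run. Beta-lactamase status was set by 30 μg cefazolin Kirby-Bauer disk diffusion. ESBL status was set by cefotaxime and ceftazidime disks (30 μg) with and without clavulanic acid (10 μg).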

Klebsiella pneumoniae [6] = assay: Antibacterial activity against beta-lactamase-positive ESBL-negative Klebsiella pneumoniae E507 incubated up to 7 days by agar dilution method; conditions: E507, 168 h; procedure, shortened: as §1
Escherichia coli [7] = assay: Antibacterial activity against beta-lactamase-negative Escherichia coli E424 […] by agar dilution method
Escherichia coli [8] = assay: Antibacterial activity against beta-lactamase-positive ESBL-positive Escherichia coli E459 incubated up to 7 days by agar dilution method; conditions: E459, 168 h; procedure, shortened: as §2
Escherichia coli [9] = assay: Antibacterial activity against beta-lactamase-positive ESBL-positive Escherichia coli E465 incubated up to 7 days by agar dilution method; conditions: E465, 168 h; procedure, shortened: as §2
Escherichia coli [10] = assay: Antibacterial activity against beta-lactamase-positive ESBL-negative Escherichia coli E484 incubated up to 7 days by agar dilution method; conditions: E484, 168 h
Klebsiella pneumoniae [11] = assay: Antibacterial activity against beta-lactamase-negative Klebsiella pneumoniae E358 incubated up to 7 days by agar dilution method; conditions: E358, 168 h
Klebsiella pneumoniae [12] = assay: Antibacterial activity against beta-lactamase-negative Klebsiella pneumoniae E419 incubated up to 7 days by agar dilution method; conditions: E419, 168 h
Klebsiella pneumoniae [13] = assay: Antibacterial activity against beta-lactamase-negative Klebsiella pneumoniae E361 incubated up to 7 days by agar dilution method; conditions: E361, 168 h
Acinetobacter baumannii [14] = assay: Antibacterial activity against Acinetobacter baumannii A898 assessed as mutant prevention concentration after overnight incubation
Acinetobacter baumannii [15] = assay: Antibacterial activity against Acinetobacter baumannii A885 assessed as mutant prevention concentration after overnight incubation
Acinetobacter baumannii [16] = assay: Antibacterial activity against Acinetobacter baumannii A903 assessed as mutant prevention concentration after overnight incubation
Klebsiella pneumoniae [17] = assay: Antibacterial activity against beta-lactamase-negative Klebsiella pneumoniae E362 assessed as mutant prevention concentration after overnight incubation
Klebsiella pneumoniae [18] = assay: Antibacterial activity against beta-lactamase-negative Klebsiella pneumoniae E418 assessed as mutant prevention concentration after overnight incubation
Procedure, shortened: (§3)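 Overnight growth on blood trypticase soy agar (35°C, air) was resuspended in 0.9% saline and counted on drug-free Mueller-Hinton agar. […] Colonies were retested by agar dilution to confirm mutants. MPC was the lowest concentration preventing resistant-mutant growth.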

Klebsiella pneumoniae [19] = assay: Antibacterial activity against beta-lactamase-positive ESBL-positive Klebsiella pneumoniae E476 assessed as mutant prevention concentration after overnight incubation; procedure, shortened: as §3
Klebsiella pneumoniae [20] = assay: Antibacterial activity against beta-lactamase-positive ESBL-positive Klebsiella pneumoniae E475 assessed as mutant prevention concentration after overnight incubation; procedure, shortened: as §3
Klebsiella pneumoniae [21] = assay: Antibacterial activity against beta-lactamase-positive ESBL-negative Klebsiella pneumoniae E479 assessed as mutant prevention concentration after overnight incubation; procedure, shortened: as §3
Klebsiella pneumoniae [22] = assay: Antibacterial activity against beta-lactamase-positive ESBL-negative Klebsiella pneumoniae E473 assessed as mutant prevention concentration after overnight incubation; procedure, shortened: as §3
Klebsiella pneumoniae [23] = assay: Antibacterial activity against beta-lactamase-positive ESBL-negative Klebsiella pneumoniae E481 assessed as mutant prevention concentration after overnight incubation; procedure, shortened: as §3
Klebsiella pneumoniae [24] = assay: Antibacterial activity against beta-lactamase-negative Klebsiella pneumoniae E420 assessed as mutant prevention concentration after overnight incubation; procedure, shortened: as §3
Pseudomonas aeruginosa [25] = assay: Antibacterial activity against Pseudomonas aeruginosa P356 assessed as mutant prevention concentration after overnight incubation
Pseudomonas aeruginosa [26] = assay: Antibacterial activity against Pseudomonas aeruginosa P373 assessed as mutant prevention concentration after overnight incubation
Pseudomonas aeruginosa [27] = assay: Antibacterial activity against Pseudomonas aeruginosa P320 assessed as mutant prevention concentration after overnight incubation
Pseudomonas aeruginosa [28] = assay: Antibacterial activity against Pseudomonas aeruginosa P327 assessed as mutant prevention concentration after overnight incubation
Pseudomonas aeruginosa [29] = assay: Antibacterial activity against Pseudomonas aeruginosa P323 assessed as mutant prevention concentration after overnight incubation
Pseudomonas aeruginosa [30] = assay: Antibacterial activity against Pseudomonas aeruginosa P334 assessed as mutant prevention concentration after overnight incubation
Pseudomonas aeruginosa [31] = assay: Antibacterial activity against Pseudomonas aeruginosa P338 assessed as mutant prevention concentration after overnight incubation
Pseudomonas aeruginosa [32] = assay: Antibacterial activity against Pseudomonas aeruginosa P352 assessed as mutant prevention concentration after overnight incubation
Pseudomonas aeruginosa [33] = assay: Antibacterial activity against Pseudomonas aeruginosa P340 assessed as mutant prevention concentration after overnight incubation
Pseudomonas aeruginosa [34] = assay: Antibacterial activity against Pseudomonas aeruginosa P341 assessed as mutant prevention concentration after overnight incubation
Acinetobacter baumannii [35] = assay: Antibacterial activity against Acinetobacter baumannii A848 assessed as mutant prevention concentration after overnight incubation
Acinetobacter baumannii [36] = assay: Antibacterial activity against Acinetobacter baumannii A911 assessed as mutant prevention concentration after overnight incubation
Acinetobacter baumannii [37] = assay: Antibacterial activity against Acinetobacter baumannii A910 assessed as mutant prevention concentration after overnight incubation
Acinetobacter baumannii [38] = assay: Antibacterial activity against Acinetobacter baumannii A896 assessed as mutant prevention concentration after overnight incubation
Escherichia coli [39] = assay: Antibacterial activity against beta-lactamase-negative Escherichia coli E344 assessed as mutant prevention concentration after overnight incubation
Escherichia coli [40] = assay: Antibacterial activity against beta-lactamase-negative Escherichia coli E350 assessed as mutant prevention concentration after overnight incubation
Escherichia coli [41] = assay: Antibacterial activity against beta-lactamase-positive ESBL-positive Escherichia coli E458 assessed as mutant prevention concentration after overnight incubation; procedure, shortened: as §3
Escherichia coli [42] = assay: Antibacterial activity against beta-lactamase-positive ESBL-negative Escherichia coli E415 assessed as mutant prevention concentration after overnight incubation; procedure, shortened: as §3
Escherichia coli [43] = assay: Antibacterial activity against beta-lactamase-positive ESBL-positive Escherichia coli E465 assessed as mutant prevention concentration after overnight incubation; procedure, shortened: as §3
Klebsiella pneumoniae [44] = assay: Antibacterial activity against beta-lactamase-negative Klebsiella pneumoniae E357 assessed as mutant prevention concentration after overnight incubation
Klebsiella pneumoniae [45] = assay: Antibacterial activity against beta-lactamase-negative Klebsiella pneumoniae E358 assessed as mutant prevention concentration after overnight incubation
Klebsiella pneumoniae [46] = assay: Antibacterial activity against beta-lactamase-negative Klebsiella pneumoniae E361 assessed as mutant prevention concentration after overnight incubation

C[C@@H](O)[C@H]1C(=O)N2C(C(=O)O)=C(S[C@@H]3CN[C@H](CNS(N)(=O)=O)C3)[C@H](C)[C@H]12 [DORIPENEM]
MIC (Escherichia coli [1]): 0.03 µg/mL (≈ 0.0713 µM)
MIC (Klebsiella pneumoniae [2]): 4 µg/mL (≈ 9.51 µM)
MIC (Klebsiella pneumoniae [3]): 2 µg/mL (≈ 4.76 µM)
MIC (Klebsiella pneumoniae [4]): 2 µg/mL (≈ 4.76 µM)
MIC (Klebsiella pneumoniae [5]): 0.06 µg/mL (≈ 0.143 µM)
MIC (Klebsiella pneumoniae [6]): 2 µg/mL (≈ 4.76 µM)
MIC (Escherichia coli [7]): 0.03 µg/mL (≈ 0.0713 µM)
MIC (Escherichia coli [8]): 0.03 µg/mL (≈ 0.0713 µM)
MIC (Escherichia coli [9]): 0.03 µg/mL (≈ 0.0713 µM)
MIC (Escherichia coli [10]): 2 µg/mL (≈ 4.76 µM)
MIC (Klebsiella pneumoniae [11]): 0.06 µg/mL (≈ 0.143 µM)
MIC (Klebsiella pneumoniae [12]): 0.125 µg/mL (≈ 0.297 µM)
MIC (Klebsiella pneumoniae [13]): 0.06 µg/mL (≈ 0.143 µM)
MPC (Acinetobacter baumannii [14]): 4 µg/mL
MPC (Acinetobacter baumannii [15]): 8 µg/mL
MPC (Acinetobacter baumannii [16]): 4 µg/mL
MPC (Klebsiella pneumoniae [17]): 0.125 µg/mL
MPC (Klebsiella pneumoniae [18]): 0.25 µg/mL
MPC (Klebsiella pneumoniae [19]): 8 µg/mL
MPC (Klebsiella pneumoniae [20]): 16 µg/mL
MPC (Klebsiella pneumoniae [21]): >64 µg/mL
MPC (Klebsiella pneumoniae [22]): 8 µg/mL
MPC (Klebsiella pneumoniae [23]): 8 µg/mL
MPC (Klebsiella pneumoniae [24]): 0.06 µg/mL
MPC (Pseudomonas aeruginosa [25]): >4 µg/mL
MPC (Pseudomonas aeruginosa [26]): >4 µg/mL
MPC (Pseudomonas aeruginosa [27]): >2 µg/mL
MPC (Pseudomonas aeruginosa [28]): 4 µg/mL
MPC (Pseudomonas aeruginosa [29]): 4 µg/mL
MPC (Pseudomonas aeruginosa [30]): >2 µg/mL
MPC (Pseudomonas aeruginosa [31]): 4 µg/mL
MPC (Pseudomonas aeruginosa [32]): 2 µg/mL
MPC (Pseudomonas aeruginosa [33]): 1 µg/mL
MPC (Pseudomonas aeruginosa [34]): 8 µg/mL
MPC (Acinetobacter baumannii [35]): 16 µg/mL
MPC (Acinetobacter baumannii [36]): 8 µg/mL
MPC (Acinetobacter baumannii [37]): 4 µg/mL
MPC (Acinetobacter baumannii [38]): 1 µg/mL
MPC (Escherichia coli [39]): 0.06 µg/mL
MPC (Escherichia coli [40]): 0.125 µg/mL
MPC (Escherichia coli [41]): 0.06 µg/mL
MPC (Escherichia coli [42]): 0.06 µg/mL
MPC (Escherichia coli [43]): 0.5 µg/mL
MPC (Klebsiella pneumoniae [44]): 0.125 µg/mL
MPC (Klebsiella pneumoniae [45]): 0.125 µg/mL
MPC (Klebsiella pneumoniae [46]): 0.125 µg/mL
